In ChEMBL document CHEMBL4732095, “Novel naphthylamide derivatives as dual-target antifungal inhibitors: Design, synthesis and biological evaluation” (Eur J Med Chem, 2021):
Calls of active or inactive are those of the source. The calls are words filed in the database; no cut-off is given here.

Key:
Nakaseomyces glabratus = test: Antifungal activity against Candida glabrata ATCC 0001 assessed as inhibition of microbial growth by NCCLS protocol based method; assay type: functional
In short: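 Broth MIC50 determined following NCCLS guidelines in Sabouraud medium, with fungal suspension in 24-well format. Compound tested at 0.0625, 0.125, 0.5, 1, 2, 4, 8 and 16 μg/mL. Plates cultured statically at 35 °C. MIC50 is the lowest concentration giving 50% growth inhibition. Naftifine and fluconazole served as positive controls.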

Candida albicans [1] = test: Antifungal activity against fluconazole-resistant Candida albicans 17# assessed as inhibition of microbial growth by NCCLS protocol based method; assay type: functional
Candida albicans [2] = test: Antifungal activity against fluconazole-resistant Candida albicans CaR assessed as inhibition of microbial growth by NCCLS protocol based method; assay type: functional
Candida albicans [3] = test: Antifungal activity against Candida albicans ATCC SC5314 assessed as reduction in survival rate of fungal cells (reference value: 97%); assay type: functional
Candida albicans [4] = test: Antifungal activity against Candida albicans ATCC SC5314 assessed as reduction in size of fungal cells (reference value: 8.29 micrometer); assay type: functional
Candida albicans [5] = test: Antifungal activity against Candida albicans ATCC SC5314 assessed as disappearance of fungal cell boundaries at 4 ug/ml incubated for 72 hrs by TEM analysis; assay type: functional, organism-based; settings: dose 4.0 µg/ml
In short: (§1)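 C. albicans SC5314 suspension prepared per NCCLS protocol, exposed to compound at 4 μg/mL and incubated at 35 °C. Sampled at 72 h and 144 h, with a 0 h reference. Samples fixed at 4 °C in 3% glutaraldehyde, washed in PBS, stained with uranium/osmium for 30 min, and imaged by transmission electron microscopy.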

Candida albicans [6] = test: Antifungal activity against Candida albicans ATCC SC5314 assessed as irregular cell structure at 4 ug/ml incubated for 72 hrs by TEM analysis; assay type: functional, organism-based; settings: dose 4.0 µg/ml; in short: as §1
Candida albicans [7] = test: Antifungal activity against Candida albicans ATCC SC5314 assessed as edema cavitation at 4 ug/ml incubated for 72 hrs by TEM analysis; assay type: functional, organism-based; settings: dose 4.0 µg/ml; in short: as §1
Candida albicans [8] = test: Antifungal activity against Candida albicans ATCC SC5314 assessed as appearance of disordered ridge arrangement in cytoplasm at 4 ug/ml incubated for 72 hrs by TEM analysis; assay type: functional, organism-based; settings: dose 4.0 µg/ml; in short: as §1
Candida albicans [9] = test: Antifungal activity against Candida albicans ATCC SC5314 assessed as exfoliation of rough ER particles at 4 ug/ml incubated for 72 hrs by TEM analysis; assay type: functional, organism-based; settings: dose 4.0 µg/ml; in short: as §1
Candida albicans [10] = test: Antifungal activity against Candida albicans ATCC SC5314 assessed as cracked fungal cells at 4 ug/ml incubated for 144 hrs by TEM analysis; assay type: functional, organism-based; settings: dose 4.0 µg/ml; in short: as §1
Candida albicans SC5314 [11] = test: Inhibition of SE/CYP51 in Candida albicans ATCC SC5314 assessed as ergosterol level at […] ug/ml incubated for 48 hrs by LC/MS analysis (reference value: 95.1 %); design: scale not given: the % may be the effect or the level left; settings: dose 0.125 µg/ml
Candida albicans SC5314 [12] = test: Inhibition of SE/CYP51 in Candida albicans ATCC SC5314 assessed as lanosterol level at 4 ug/ml incubated for 48 hrs by LC/MS analysis; design: scale not given: the % may be the effect or the level left; settings: dose 4.0 µg/ml
In short: (§2)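 C. albicans SC5314 cells exposed to compound at 0.125, 0.5 or 4 μg/mL for 48 h, alongside untreated, fluconazole and naftifine controls. Sterols (ergosterol, squalene, lanosterol, eburicol, unknown) analysed by LC-MS. Each component expressed as percentage of total sterols from peak area ratios.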

Candida albicans SC5314 [13] = test: Inhibition of SE/CYP51 in Candida albicans ATCC SC5314 assessed as eburicol level at […] ug/ml incubated for 48 hrs by LC/MS analysis (reference value: 1.4 %); design: scale not given: the % may be the effect or the level left; settings: dose 0.125 µg/ml
Candida albicans SC5314 [14] = test: Inhibition of SE/CYP51 in Candida albicans ATCC SC5314 assessed as eburicol level at 0.5 ug/ml incubated for 48 hrs by LC/MS analysis (reference value: 1.4 %); design: scale not given: the % may be the effect or the level left; settings: dose 0.5 µg/ml; in short: as §2
Candida albicans SC5314 [15] = test: Inhibition of SE/CYP51 in Candida albicans ATCC SC5314 assessed as eburicol level at 4 ug/ml incubated for 48 hrs by LC/MS analysis (reference value: 1.4 %); design: scale not given: the % may be the effect or the level left; settings: dose 4.0 µg/ml; in short: as §2
Candida albicans SC5314 [16] = test: Inhibition of SE/CYP51 in Candida albicans ATCC SC5314 assessed as unknown sterol level at 0.5 ug/ml incubated for 48 hrs by LC/MS analysis (reference value: 3.5 %); design: scale not given: the % may be the effect or the level left; settings: dose 0.5 µg/ml; in short: as §2
[17] = Stability in human plasma assessed as compound remaining incubated for 60 mins; assay type: ADME, cell-free; settings: read-out: Stabilty
In short: (§3)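 Compound incubated in human plasma. Percent remaining measured at 60 and 120 min.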

[18] = Stability in human plasma assessed as compound remaining incubated for 120 mins; assay type: ADME, cell-free; settings: read-out: Stabilty; in short: as §3
[19] = Toxicity in mouse infected with Candida albicans SC5314 assessed as change in body weight administered via abdomen for 7 days; settings: in vivo, ip, 168 h, time 7 day
In short: (§4)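 Mice infected with C. albicans SC5314 by subcutaneous abdominal injection, then randomized into saline, and two compound-treated groups. Treatment given by abdominal injection for 7 days, with body weight monitored. Heart, liver, spleen, lung, kidney and infected abdominal tissue harvested for H&E histology.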

[20] = Toxicity in mouse infected with Candida albicans SC5314 assessed as change in kidney morphology administered via abdomen for 7 days by H and E staining based histological analysis; settings: in vivo, ip, 168 h, time 7 day; in short: as §4
[21] = Toxicity in mouse infected with Candida albicans SC5314 assessed as change in lung morphology administered via abdomen for 7 days by H and E staining based histological analysis; settings: in vivo, ip, 168 h, time 7 day; in short: as §4
[22] = Hepatotoxicity in mouse infected with Candida albicans SC5314 assessed as effect on alanine aminotransferase level in plasma administered via abdomen for 7 days (reference value: 105 +/- 8.3 IU/L); assay type: toxicity; settings: ip, 168 h, time 7 day

Compound | MIC50 (Nakaseomyces glabratus) [µg/mL] | MIC50 (Candida albicans [1]) [µg/mL] | MIC50 (Candida albicans [2]) [µg/mL] | Activity (Candida albicans [3]) [%] | Activity (Candida albicans [4]) [um] | Activity (Candida albicans SC5314 [11]) [%] | Activity (Candida albicans SC5314 [12]) [%] | Activity (Candida albicans SC5314 [13]) [%] | Activity (Candida albicans SC5314 [14]) [%] | Activity (Candida albicans SC5314 [15]) [%] | Activity (Candida albicans SC5314 [16]) [%] | remaining at 1 h [17] [%] | remaining at 2 h [18] [%] | Activity [19] | Activity [20] | Activity [21] | Activity [22] [IU/L] | further results
CC(NC(=O)c1cccc2ccccc12)C(=O)NC(Cn1ccnc1)C(=O)c1ccccc1 (stereo not given) | 0.25 | 2 | 4 | 11 | 7.51 | 66.4 | 12.5 | 17.5 | 34 | 42.6 | 5.8 | 96.3 | 92.1 | Non-Toxic | Non-Toxic | Non-Toxic | 106 | Activity (Candida albicans [5]): Active; Activity (Candida albicans [6]): Active; Activity (Candida albicans [7]): Active; Activity (Candida albicans [8]): Active; Activity (Candida albicans [9]): Active; Activity (Candida albicans [10]): Active
O=C(NC(Cn1ccnc1)C(=O)NCc1ccncc1)c1ccc2ccccc2c1 (stereo not given) | 0.125 | 4 | 8 | 16 | 7.53 | 68.4 | 10.9 | 13.6 | 37.9 | 49.3 | 4.8 | 94.5 | 91.6 | Non-Toxic | Non-Toxic | Non-Toxic | 102 | 
